The record followed here is paper PMC9380703 (RSC Advances, 2022).

For orientation: IC50 means the midpoint of a concentration-inhibition curve.

Assay type in all cases: cell-based
Assay [1] deals with A549 (non-small lung carcinoma) cells. Nature of the assay: MTT cytotoxicity assay, A549 cells. Conditions: Homo sapiens, A549, 48 h, read-out: IC50 ± SD A549. In outline:
(§1)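 Cells exposed to test compounds for 48 h; viability read by MTT. IC50 computed from triplicate experiments and reported as mean ± SD, with paclitaxel as positive control. BEAS-2B normal lung epithelial cells assayed alongside the cancer lines.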

Assay [2] deals with BEAS-2B (normal human lung epithelial cells). The assay is described as follows: MTT cytotoxicity assay, BEAS-2B normal cells. The note with it: 48 h, read-out: IC50 ± SD BEAS-2B. Summed up: as §1
(In general: Tetrazolium dyes change colour on reduction, which living cells bring about.)

The subject of assay [3] is HeLa (human cervical cancer cells). The assay is described as follows: MTT cytotoxicity assay, HeLa cells. Conditions: 48 h, read-out: IC50 ± SD HeLa. In outline:
as §1

The test system of assay [4] is MCF-7 (breast cancer). The assay is described as follows: MTT cytotoxicity assay, MCF-7 cells. Conditions: Homo sapiens, MCF7, 48 h, read-out: IC50 ± SD MCF-7. Summed up:
as §1

Turning to `C[C@]12CC[C@H](O)C[C@H]1CC[C@@H]1[C@@H]2C[C@@H](O)[C@]2(C)[C@@H](C3=CC(=O)OC3)CC[C@]12O` [Compound 6, digoxigenin], the IC50 was found to be 1280 ± 230 nM in assay [1], 2580 ± 110 nM in assay [2], 770 ± 230 nM in assay [3] and 1440 ± 10 nM in assay [4].
Consider `CC(=O)O[C@H]1C[C@H](O[C@H]2[C@@H](O)C[C@H](O[C@H]3[C@@H](O)C[C@H](O[C@H]4CC[C@@]5(C)[C@H](CC[C@@H]6[C@@H]5C[C@@H](O)[C@]5(C)[C@@H](C7=CC(=O)OC7)CC[C@]65O)C4)O[C@@H]3C)O[C@@H]2C)O[C@H](C)[C@H]1O` [Compound 8, acetyldigoxin], for which the half-maximal inhibitory concentration (IC50) in assay [1] is 150 ± 10 nM; in assay [2] it was 250 ± 60 nM; in assay [3], 130 ± 7 nM; in assay [4] it was 190 ± 60 nM.
On to `CC(=O)O[C@H]1C(=O)[C@@]2(C)[C@H]([C@H](OC(=O)c3ccccc3)[C@]3(O)C[C@H](OC(=O)[C@H](O)[C@@H](NC(=O)c4ccccc4)c4ccccc4)C(C)=C1C3(C)C)[C@]1(OC(C)=O)CO[C@@H]1C[C@@H]2O` [Paclitaxel, reference compound], for which the half-inhibitory concentration (IC50) in assay [1] turned out to be 60 ± 40 nM; in assay [2], 130 ± 30 nM; in assay [3] it was 20 ± 10 nM; in assay [4], 110 ± 50 nM.
In the case of `CC(=O)O[C@H]1C[C@H](O[C@H]2[C@@H](O)C[C@H](O[C@H]3[C@@H](O)C[C@H](O[C@H]4CC[C@@]5(C)[C@H](CC[C@@H]6[C@@H]5C[C@@H](O)[C@]5(C)[C@@H](C7=CC(=O)OC7)CC[C@]65O)C4)O[C@@H]3C)O[C@@H]2C)O[C@H](C)[C@H]1O[C@@H]1O[C@H](CO)[C@@H](O)[C@H](O)[C@H]1O` [Compound 9, lanatoside C], the IC50 is 190 ± 30 nM in assay [1], 370 ± 100 nM in assay [2], 130 ± 13 nM in assay [3] and 240 ± 110 nM in assay [4].
